The values that follow come from ChEMBL document CHEMBL1155242, “Radiolabeled 5-iodo-3'-O-(17beta-succinyl-5alpha-androstan-3-one)-2'-deoxyuridine and its 5'-monophosphate for imaging and therapy of androgen receptor-positive cancers: synthesis and biological evaluation” (J Med Chem, 2009).

Data set [1] can be described thus: Stability in human OVCAR-3 cells expressing androgen receptor assessed as compound degradation at 0.1 uCi/mL up to 4 hrs by silica gel instant thin layer chromatography. In kind it is ADME, cell-based. Particulars: read-out: Activity.
A short description of data set [2]: Ratio of drug level in tumor to spleen in athymic NCr mouse xenografted with human OVCAR-3 cells at 180 uCi, ip administered 9 days after tumor implantation as six fractionated doses every 4 days measured after 1.5 hrs by gamma counting. Particulars: in vivo. It is filed as ADME, organism-based.
For data set [3], the system named is OVCAR-3. Kind of data set: Cellular uptake in human OVCAR-3 cells xenografted in athymic NCr mouse assessed as [125I]UdR retention per cell at an average 39.5 uCi/dose, ip administered 9 days after tumor implantation as six fractionated doses every 4 days measured after 2 weeks of last dose by gamma counting. It is filed as ADME, organism-based. Particulars: in vivo, 336 h. The method, boiled down: (§1)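 OVCAR-3-bearing and healthy athymic mice given fractionated ip doses on the six-dose every-4-days schedule; tissues, tumor and lavaged cells γ-counted at necropsy, %ID/g; DNA-bound 125I in cells measured as cpm/cell.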

The test system of data set [4] is Serum. The data set can be described thus: Stability in human serum assessed as half life at 10 to 20 uCi/mL by reversed phase HPLC analysis. It is filed as ADME, cell-free. The method, boiled down:
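The compound was incubated with rabbit or human serum at ambient temperature, and aliquots were taken at 1, 5 and 24 h. Aliquots were run on size-exclusion HPLC (TSK3000; 0.1 M potassium phosphate/0.1 M Na2SO4, pH 6.8, then an acetonitrile gradient). Extracts were run on C18 reversed-phase HPLC (water/acetonitrile with 0.07% TFA). Half-lives came from a monoexponential fit.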

Data set [5] can be described thus: Ratio of drug level in tumor to kidney in athymic NCr mouse xenografted with human OVCAR-3 cells at 180 uCi, ip administered 9 days after tumor implantation as six fractionated doses every 4 days measured after 72 hrs by gamma counting. Conditions: in vivo. In kind it is ADME, organism-based.
A short description of data set [6]: Ratio of drug level in tumor to kidney in athymic NCr mouse xenografted with human OVCAR-3 cells at 180 uCi, ip administered 9 days after tumor implantation as six fractionated doses every 4 days measured after 24 hrs by gamma counting. It is filed as ADME, organism-based. Conditions: in vivo.
Data set [7] has as its target T1, Sex hormone-binding globulin (Homo sapiens, UniProt P04278).
T1 sequence (P04278 whole entry): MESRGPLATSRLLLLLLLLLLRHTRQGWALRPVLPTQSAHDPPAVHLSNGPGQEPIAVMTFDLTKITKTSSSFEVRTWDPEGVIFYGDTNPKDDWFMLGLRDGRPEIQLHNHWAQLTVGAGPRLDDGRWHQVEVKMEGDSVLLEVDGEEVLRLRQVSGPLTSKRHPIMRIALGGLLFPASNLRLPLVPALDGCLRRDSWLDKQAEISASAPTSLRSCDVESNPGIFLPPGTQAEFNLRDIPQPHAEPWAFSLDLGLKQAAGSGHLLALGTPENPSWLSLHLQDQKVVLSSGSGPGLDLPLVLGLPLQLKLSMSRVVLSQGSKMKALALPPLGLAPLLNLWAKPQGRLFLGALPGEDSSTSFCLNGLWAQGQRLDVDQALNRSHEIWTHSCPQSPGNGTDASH
The data set can be described thus: Binding affinity to human sex hormone binding globulin after 30 mins by size-exclusion HPLC analysis. It is filed as ADME. In outline:
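Purified human SHBG diluted in PBS pH 7.1 to a range of concentrations; radioligand in CH3CN (10 μL, ~5.4 μCi average) added, vortexed, 30 min at ambient temperature. Aliquots analysed by size-exclusion HPLC for SHBG-bound peak.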

Data set [8] has as its system Lung. Kind of data set: Biodistribution in lung of athymic NCr mouse xenografted with human OVCAR-3 cells assessed per gram of tissue at an average 39.5 uCi/dose, ip administered 9 days after tumor implantation as six fractionated doses every 4 days measured after 2 weeks of last dose by gamma counting. Particulars: in vivo, 336 h. In kind it is ADME, organism-based. In outline: as §1

The subject of data set [9] is LNCaP. The data set can be described thus: Cytotoxicity against human LNCAP cells expressing androgen receptor assessed as cell survival at 8 uCi/mL after 48 hrs. It is filed as functional. In outline: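 LNCaP human prostate cancer cells were grown for 48 h with the 125I-labelled compound in the medium, and cell survival was then determined. D37 was expressed as the extracellular concentration in μCi/mL.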

Data set [10] relates to Mus musculus. The data set can be described thus: Toxicity in athymic NCr mouse xenografted with human OVCAR-3 cells assessed as hemoglobin level at 0.25 mCi, ip administered 31 days after tumor implantation as single bolus dose measured 55 days after implantation […] in presence of SHBG (RVb= 11.5 +/- 1.3 g/dL). In kind it is organism-based. Conditions: in vivo.

The test system of data set [11] is Heart. The data set can be described thus: Biodistribution in heart of athymic NCr mouse xenografted with human OVCAR-3 cells assessed per gram of tissue at an average 39.5 uCi/dose, ip administered 9 days after tumor implantation as six fractionated doses every 4 days measured after 2 weeks of last dose by gamma counting. In kind it is ADME, organism-based. Conditions: in vivo, 336 h. The method, boiled down:
as §1

The nature of data set [12]: Biodistribution in uterus of athymic NCr mouse xenografted with human OVCAR-3 cells assessed per gram of tissue at an average 39.5 uCi/dose, ip administered 9 days after tumor implantation as six fractionated doses every 4 days measured after 2 weeks of last dose by gamma counting. Conditions: in vivo, 336 h. It is filed as ADME, organism-based. The method, boiled down: as §1

Data set [13] deals with Stomach. Kind of data set: Biodistribution in stomach of athymic NCr mouse xenografted with human OVCAR-3 cells assessed per gram of tissue at an average 39.5 uCi/dose, ip administered 9 days after tumor implantation as six fractionated doses every 4 days measured after 2 weeks of last dose by gamma counting. In kind it is ADME, organism-based. Conditions: in vivo, 336 h. The method, boiled down:
as §1

For the compound `C[C@]12CCC(=O)C[C@@H]1CC[C@@H]1[C@@H]2CC[C@]2(C)[C@@H](OC(=O)CCC(=O)O[C@H]3C[C@H](n4cc([125I])c(=O)[nH]c4=O)O[C@@H]3CO)CC[C@@H]12`, in data set [1], the metabolised at 4 h, 0.1 uCi/mL amounted to 60%. The Ratio in [2] is reported as 1; in [5], 31.9; in data set [6], 79.1. In addition, the Drug uptake in data set [3] is 0.0124 cpm. Further, the t1/2 in data set [4] was 14.7 h.

Compound `C[C@]12CCC(=O)C[C@@H]1CC[C@@H]1[C@@H]2CC[C@]2(C)[C@@H](OC(=O)CCC(=O)O[C@H]3C[C@H](n4cc([125I])c(=O)[nH]c4=O)O[C@@H]3COP(=O)(O)O)CC[C@@H]12` showed a dissociation constant Kd in data set [7] of 17.2 nM. This compound showed a Bmax in [7] (human, 0.5 h) of 4.5 nM. Moreover, the Drug uptake in data set [8] was 0.008 %ID; in data set [11], 0.003 %ID; in [12] it was 0.027 %ID; in data set [13], 0.009 %ID. Also, in [9], the Survival came to 90%. Also, the Activity in [10] turned out to be 12.2 g/dL.
